Screening data (PubChem BioAssay)
IEC-6 tox: counter-screen for KLF5 inhibitors: cytotoxicity in IEC-6 cells | IEC-6 cytotoxicity, luminescence viability | inhibition, % at 5 µM | actives 0.78% (n = 290,000);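 also: 0% = plate median of test compound wells and 100% = cytotoxic reference compound wells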
Ba/F3 V617F tox: reduce viability of Ba/F3 cells dependent on JAK2V617F; actives 1.1% (n = 220,000); inhibition, % at 5.6 µM; AID 1446; Ba/F3 EpoR-JAK2V617F viability, ATP luminescence;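 active = inhibition above the campaign mean plus 3 SD over all tested compounds, cut at about 24% in these data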;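 also: cytokine-independent growth of Ba/F3 cells driven by EpoR plus mutant JAK2; 0% = DMSO-treated cells and 100% = JAK inhibitor I control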
APP transl inh: APP translation inhibition | SH-SY5Y APP 5'UTR-luciferase reporter, luminescence | actives 0.82% (n = 190,000) | inhibition, % at 2 µM | AID 1285;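 active = inhibition above a set limit, derived from the sample mean plus 3 SD, cut at about 45% in these data; inconclusive = one replicate passes the limit while the other fails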
b-catenin transl: beta-catenin nuclear translocation modulation; actives 0.3% (n = 190,000); HeLa beta-catenin nuclear translocation, immunofluorescence imaging; nuclear translocation activity, % at 5 µM; AID 1665;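 active = nuclear translocation activity above 50% at 5 µM, with a well cell count of 50 or more; inconclusive = wells under 50 cells across six images, flagged as toxic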;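 also: per-cell ratio of nuclear to cytoplasmic median beta-catenin stain intensity; plate controls were DMSO negative control for no effect and GSK-3 inhibitor IX positive control for full effect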
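test system = HeLa cells, endogenous beta-catenin | dosing = single 5 µM dose plus 0.02–20 µM confirmation series | times = compound treatment 24 h, 37°C, 5% CO2 | technique = beta-catenin immunofluorescence imaging with DAPI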
MT stabilizer: microtubule stabilization, imaging screen; % tubulin-high responders, % at 10 µM; actives 0.83% (n = 200,000); HeLa tubulin immunostaining HCS, 24 h; share of cells brighter than vehicle mean+2SD;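 active = plate Z-score above 3 for both tubulin-high and condensed-nucleus cell shares, with cell loss under 80%, at 10 µM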;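 also: anti alpha tubulin signal scored within the nucleus-defined area of each cell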
BaF3 parental: counter-screen for JAK2V617F inhibitors: parental Ba/F3 viability inhibitors; CellTiter-Glo ATP luminescence; inhibition, % at 5.6 µM; actives 1.1% (n = 220,000); AID 1486;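 active = inhibition above a per-campaign cutoff, the mean inhibition of all tested compounds plus 3 SD, cut at about 27% in these data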;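 also: 0% = DMSO wells and 100% = JAK Inhibitor I control wells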
IEC-6 cytotox cf: confirmation of cytotoxic compounds in rat IEC-6 intestinal epithelial cells; shares compounds with IEC-6 tox; actives 63% (n = 1,900); inhibition, % at 5 µM; IEC-6 rat intestinal epithelial viability, luminescence; AID 1907;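 also: 0% = vehicle and 100% = reference cytotoxic drug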
* hit, by the source's call; ? = inconclusive; / = no result shown. Only some compounds are listed: those with a hit (about 2.2% of all), similar ones and a draw of the others. Rule as the data show it, unless noted: active = inhibition above about 22%; inactive = the rest.

SMILES	IEC-6 tox	Ba/F3 V617F tox	APP transl inh	b-catenin transl	MT stabilizer	BaF3 parental	IEC-6 cytotox cf
Cc1c(C(=O)O)[nH]c2c1C(=O)CC(c1ccc(C(C)(C)C)cc1)C2 (centres undefined)	-2	/	/	/	/	/	/
COc1ccccc1C(=O)Nc1nnc(CCc2ccccc2)s1	44*	/	/	/	/	/	56*
Cc1cccc2cc(CN(CC3CCCO3)C(=O)c3ccco3)c(=O)[nH]c12 (centres undefined)	-3	-1	1	-4	4	4	/
Cc1[nH]n(-c2ccccc2)c(=O)c1/C=N/NC(=O)c1cccc(F)c1	22*	/	/	/	/	/	10
C=CCn1c(SCc2c(C)noc2C)nc2ccccc2c1=O	83*	71*	94*	/	27*	72*	57*
Cc1c(Cl)ccc2c(C(=O)NCCN3CCCCC3)cc(-c3ccccn3)nc12	-5	9	-13	-1	9	10	/
O=S(=O)(Nc1cccc2ccccc12)c1ccccc1	-4	-4	/	-1	/	1	/
COc1ccc(OC)c(Nc2nc(=O)c3cccnc3s2)c1	0	1	2	0	3	3	/
Cc1[nH]ncc1-c1ccccc1Cl	0	2	/	1	/	0	/
COc1cc(OC)cc(-c2nc3nc(C)c(CCC(=O)NCC(OC)OC)c(C)n3n2)c1	-3	3	10	5	1	8	/
O=C(Nc1ccc(Cl)cn1)c1cccc2ccccc12	44*	/	/	/	/	/	25*
Oc1ccccc1/C=N/Nc1nccnc1Cl	1	10	42	/	4	8	/
CC(=O)c1c(C)cc(C)c(CSc2nc(C)cc(=O)[nH]2)c1C	30*	7	-38	/	3	3	20
Cc1ccc(COC(=O)c2cc([N+](=O)[O-])ccc2N2CCOCC2)cc1	87*	/	/	/	/	/	61*
COc1ccccc1OCC(=O)/C=C1/N(C)c2ccccc2C1(C)C	-4	6	-7	1	4	7	/
CCCCCCCOC(=O)C[N+](C)(C)CCOC1CC2CCC1(C)C2(C)C (centres undefined)	4	101*	10	0	8	85*	/
CCCCn1c(CN2CCN(c3cccc(Cl)c3)CC2)nc2c1c(=O)[nH]c(=O)n2C	44*	48*	85*	1	35*	38*	41*
CC1=C(C(=O)OCc2ccc3c(c2)OCO3)C(c2ccc(Cl)cc2)NC(=O)N1 (centres undefined)	82*	74*	78*	0	16*	76*	72*
CN(C)c1ccc(/C=C/c2ccc3c4ccccc4ccc3[n+]2-c2ccccc2)cc1	65*	101*	83*	?	83	89*	80*
O=C(N/N=C/c1ccc(O)cc1)Nc1cccc2nsnc12	81*	2	12	4	11*	26	91*
CCC(C)N(C(=O)c1csnn1)C(C(=O)NC1CCCC1)c1ccccc1F (centres undefined)	2	/	/	/	/	/	/
CCOC(=O)N/N=C/c1c(C)nn(-c2cccc(C(F)(F)F)c2)c1Cl	44*	67*	86*	13	24*	42*	53*
COc1ccc(-c2cc(-c3ccc(C)cc3)n[nH]2)c(O)c1	-1	/	/	/	/	/	/
Brc1ccc2ncnc(Nc3cccc4ccccc34)c2c1	28*	0	-14	0	3	8	41*
CC(=O)c1ccc2oc3ccccc3c(=O)c2c1	-4	/	/	/	/	/	/
SMILES	IEC-6 tox	Ba/F3 V617F tox	APP transl inh	b-catenin transl	MT stabilizer	BaF3 parental	IEC-6 cytotox cf
COc1ccc(-n2c(-c3ccc(Br)cc3)nc(=S)c3c2CCCC3)cc1	-1	-3	8	-1	2	4	/
CCOc1ccc(N(CC(=O)NCc2ccccc2)C(=O)Cn2nnc(-c3ccc(C)o3)n2)cc1	-2	/	/	/	/	/	/
CCOc1cc(/C=N/Nc2cc(C)nc(-n3nc(C)cc3C)n2)ccc1O	54*	-1	/	2	/	-1	16
O=C(Nc1ccc(Oc2ncnc3cc(Cl)ccc23)nc1)c1ccc(F)cc1	-9	-5	/	0	/	-2	/
CC(=O)Nc1nc(-c2ccc3c(c2)CCN3C(=O)C2CC2)c(C)s1	49*	/	/	/	/	/	4
Cc1ccc(NC(=O)c2cc(Cl)nc3ccccc23)cc1	4	-4	-7	0	1	7	/
COc1nnc(-c2ccc(C)c(S(=O)(=O)NC(C)C)c2)c2ccccc12	3	/	/	/	/	/	/
COc1ccc(C(=O)c2ccc(Cl)c([N+](=O)[O-])c2)cc1	66*	91*	95*	/	5	91*	73*
CCCCn1c(=O)[nH]c(=O)c2c1nc(CN1C(=O)c3ccccc3S1(=O)=O)n2CCC	-6	0	-19	1	0	3	/
CC1(C)Cc2ccccc2C(/C(=N\Nc2cccc(Cl)c2)C(N)=O)=N1	6	1	-15	-1	2	4	/
CCCc1cc(=O)[nH]c(SCC(=O)c2cc(C)n(CC(F)(F)F)c2C)n1	-4	0	-31	-2	5	9	/
CC(=O)c1coc2c1cc(O)c1ccccc12	0	-4	-30	/	3	2	/
O=[N+]([O-])c1ccc(S(=O)(=O)c2ccccc2)nc1	101*	/	/	/	/	/	85*
Oc1ccc(CN2CCN(c3ccccc3)CC2)c2cccnc12	0	0	-7	-1	5	5	/
COc1cc(/C=C/C(=O)c2ccc3c(c2)OCCO3)cc(Br)c1OCC(=O)N(C)C	24*	/	/	/	/	/	17
Cc1cc(NC(=O)c2ccccc2Cl)c(C(C)C)cc1O	-12	-5	3	-1	1	6	/
Brc1ccc(-c2nnc3sc(CN4CCC5(CC4)OCCO5)cn23)cc1	3	4	-13	0	3	6	/
O=C(NC1CC1)c1sc2ccccc2c1Cl	0	/	/	/	/	/	/
Cc1ccc(S(=O)(=O)c2ccc([N+](=O)[O-])cn2)cc1	101*	/	/	/	/	/	13
O=C(Nc1ccc(N2CCCCC2)cc1)c1ccc([N+](=O)[O-])o1	80*	/	/	/	/	/	15
Cc1cc(=O)oc2cc(OCCc3ccccc3)ccc12	44*	/	/	/	/	/	22*
C=CCOC(=O)c1[nH]c2c(c1C)C(=O)CC(c1ccco1)C2 (centres undefined)	89*	82*	96*	89*	11	84*	56*
CCOc1ccc(C2C(C(=O)c3cccs3)=C(O)C(=O)N2CCN2CCOCC2)cc1 (centres undefined)	-4	/	/	/	/	/	/
Cc1c(C(=O)OCC2CCCO2)[nH]c2c1C(=O)CC(c1ccco1)C2 (centres undefined)	38*	11	33	89*	40*	4	47*
COc1cccc(N/C(C)=C/C(=O)c2ccc(Br)cc2)c1	-1	-2	-56	-4	2	2	/
